From PubChem BioAssay
Rows were chosen to be rich in hits. Some 4.1% of all compounds tested hit in one or more screens of this group.
Dynein transport: inhibitors of GR-EGFP nuclear translocation, primary screen, dynein cargo transport inhibitor project, imaging, high-content, 3617.4 mouse cells. z-score, hits read low. AID 1381, 2008. test concentration mostly 20 µM; stimulated with dexamethasone, 1 µM; stronger effect = lower value. 220,000 compounds, 0.47% hits;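 active = plate z-score of nuclear minus cytoplasmic receptor signal below a set negative limit, without overly bright fluorescence or cell loss, cut at about -3.5 in these data, passing the limit was not always enough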;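 note: z-score of nuclear minus cytoplasmic ring GR-EGFP intensity difference per well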
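Also added – dexamethasone, 1.0 µM final · Buffer or medium – tet-free, stripped-serum medium · Schedule – induction 48 h, compound 1 h, agonist 30 min · Detection – formaldehyde fixation, Hoechst nuclear stain, 10x automated fluorescence imaging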
Autophagy HCS: autophagy modulators in MEF cells, primary screen, imaging, high-content, MEF GFP-LC3 | AID 463193, 2010 | MEF GFP-LC3 puncta imaging; test concentration mostly 10 µM | 190,000 compounds, 0.98% hits | calls only at 10 µM (by protocol);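 active = percentage of spot-positive cells more than 3 SD above its plate mean, without a fluorescence outlier flag or 80% toxicity; inconclusive = no clear call, values can overlap the other calls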;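 note: spot-positive cell cutoff set from DMSO-treated cells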
ROMK mod: ROMK potassium channel modulators, primary screen, cell-based, thallium flux, MLSMR library; ATP-sensitive inward rectifier potassium channel 1 (Homo sapiens), P48048; Tet-inducible ROMK, thallium flux fluorescence; actives lie on both sides; B-score at 10 µM; 130,000 compounds, 2% hits; AID 1918, 2009;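 active = signal ratio slope over the read window, or its plate-corrected B-score, at least 3 SD from the plate mean, either direction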;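 note: B-score of the F/F0 ratio slope over 7 to 12 s after thallium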
Target sequence (P48048 whole entry, looked up): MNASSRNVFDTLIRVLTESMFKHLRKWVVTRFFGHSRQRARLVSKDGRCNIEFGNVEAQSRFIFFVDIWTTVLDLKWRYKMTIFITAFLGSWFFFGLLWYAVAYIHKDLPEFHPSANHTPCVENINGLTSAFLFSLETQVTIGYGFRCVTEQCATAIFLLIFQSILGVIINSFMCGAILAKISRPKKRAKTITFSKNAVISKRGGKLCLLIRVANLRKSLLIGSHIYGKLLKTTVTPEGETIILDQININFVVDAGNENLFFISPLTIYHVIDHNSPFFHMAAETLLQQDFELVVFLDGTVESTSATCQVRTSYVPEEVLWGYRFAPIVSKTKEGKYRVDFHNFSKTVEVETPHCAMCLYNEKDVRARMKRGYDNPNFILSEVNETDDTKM
KCC2 mod: KCC2 cotransporter modulators, thallium flux, primary screen, cell-based, HEK293 KCC2, FluoZin-2 fluorescence, MLSMR; KCC2 cells, thallium flux FluoZin-2 fluorescence; 190,000 compounds, 2.2% hits; B-score of Tl+ flux slope (higher = more flux/activation; lower = inhibition) at 10 µM; Solute carrier family 12 member 5 (Homo sapiens), Q9H2X9;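 active = thallium flux slope and its plate-corrected score both differing from the plate sample mean at a set confidence after two filtering rounds, in either direction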;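 note: slope of fluorescence scaled to starting intensity during 10 to 20 s after thallium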
DTT redox prof: compounds producing H2O2 with reducing agent – biochemical, NIH compound library profiling, artefact control for MLSCN library redox annotation, primary screen; DTT-dependent redox cycling H2O2, phenol red/HRP absorbance; 100% = 100 µM peroxide control, 0% = buffer; activation, % at 10 µM; 200,000 compounds, 0.03% hits;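 active = activation of at least 50% relative to the plate's high and low controls in the primary single-dose screen; inactive = activation below 50%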;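 note: compound incubated with DTT at 0.8 mM final as the reducing agent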
ROMK retest: ROMK channel modulator hit retest, confirmation, cell-based, thallium flux, duplicate, resupplied hits | shares compounds with ROMK mod | fluorescence ratio; stronger effect = lower value | normalized thallium flux (F/F0 slope) at 10 µM | 3,000 compounds, 54% hits;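 active = Flux at 10 µM at least 3 SD below or above vehicle control mean in one or both replicates; inconclusive = no clear call, values can overlap the other calls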
The depositor's hits bear a star.

Results for CC(=O)c1c(C)nn(C(C)CC(=O)O)c1C (stereo unspecified) ?
Dynein transport: -0.228; Autophagy HCS: inactive; KCC2 mod: -0.128; DTT redox prof: 1.0; ROMK retest: 0.0764

Results for COc1ccc(-n2c(SCc3cccnc3)nc3c(c2=O)SCC3)cc1OC ?
Dynein transport: -0.629; Autophagy HCS: inactive; ROMK mod: -0.473; KCC2 mod: -3.36; DTT redox prof: -1.1

What do the screens show for `O=C(N=Nc1c(O)[nH]c2ccc([N+](=O)[O-])cc12)c1cc(-c2ccccc2Cl)nc2ccccc12`?
Dynein transport: 1.25; Autophagy HCS: inactive; KCC2 mod: 0.697; DTT redox prof: -0.1

How did N#Cc1sc2nc3c(cc2c1N)CCCC3 do in these assays?
Dynein transport: -0.575; Autophagy HCS: inactive; ROMK mod: 2.75; KCC2 mod: 0.0473; DTT redox prof: 0.4; ROMK retest: 0.105*

How did O=C(Cn1ncc(Cl)c(Cl)c1=O)NC1CCS(=O)(=O)C1 (stereo unspecified) do in these assays?
Dynein transport: -0.603; KCC2 mod: -0.233

What do the screens show for `O=C(CSc1nnc(Cc2cccs2)n1Cc1ccco1)Nc1ccc(Br)cc1`?
Dynein transport: 1.16; Autophagy HCS: inactive; ROMK mod: -2.92*; KCC2 mod: -0.513; DTT redox prof: -0.1; ROMK retest: inconclusive

Results for COc1cc(-c2cc(-c3ccc(O)cc3)nc(N)c2C#N)ccc1O ?
Dynein transport: -1.05; Autophagy HCS: inactive; ROMK mod: 4.15*; KCC2 mod: -1.98; DTT redox prof: 0.4; ROMK retest: 0.0887

How did O=c1c2cc(N3CCOCC3)ccc2[nH]c(=S)n1CCCN1CCCCCC1 do in these assays?
Dynein transport: -0.911; Autophagy HCS: inactive; ROMK mod: -0.847; KCC2 mod: 0.43; DTT redox prof: -1.3

How did O=C(CNC(=O)c1cccs1)OCC(=O)c1ccccc1Cl do in these assays?
Dynein transport: 0.063; Autophagy HCS: inactive; ROMK mod: -0.37; KCC2 mod: -0.522; DTT redox prof: 4.6

How did CC1(C)CCc2cc(-c3ccnc(=S)[nH]3)ccc2O1 do in these assays?
Dynein transport: 1.43; ROMK retest: 0.0837

Results for Cc1ccc(-c2ccc(SCC(=O)Nc3cc(C)on3)nn2)cc1 ?
Dynein transport: -0.064; Autophagy HCS: inactive; ROMK mod: -0.0095; KCC2 mod: -2.91; DTT redox prof: -0.3

What do the screens show for `CCOc1cccc2cc(-c3csc(NC(=O)CCC(=O)NCCCN4CCC(C)CC4)n3)c(=O)oc12`?
Dynein transport: 1.73; Autophagy HCS: inactive; ROMK mod: -2.81; KCC2 mod: -0.65; DTT redox prof: -0.7

How did NCCc1c(-c2ccccc2)n(-c2ccccc2)c2ccccc12 do in these assays?
Dynein transport: -1.48; Autophagy HCS: inactive; ROMK mod: -3.39*; KCC2 mod: 0.116; DTT redox prof: -2.1; ROMK retest: 0.061*

What do the screens show for `COc1ccc(C2=NN(CN3C(=O)C(=O)c4ccccc43)C(c3cccc([N+](=O)[O-])c3)C2)cc1` (stereo unspecified)?
Dynein transport: 0.376; KCC2 mod: 0.239

Results for COC(=O)c1sccc1NC(=S)Nc1ccc(OC)cc1 ?
Dynein transport: 0.857; Autophagy HCS: inactive; ROMK mod: -0.345; KCC2 mod: 1.11; DTT redox prof: 3.6

What do the screens show for `O=C(NCCc1c[nH]c2ccccc12)/C(=C/c1ccco1)NC(=O)c1ccco1`?
Dynein transport: 1.02; Autophagy HCS: inactive; ROMK mod: 2.32*; KCC2 mod: -0.393; DTT redox prof: -1.0; ROMK retest: 0.088

How did O=C(COc1ccccc1)NNc1nc2c(F)cccc2s1 do in these assays?
Dynein transport: -1.49; Autophagy HCS: inactive; ROMK mod: -0.00873; KCC2 mod: 0.898; DTT redox prof: -0.5

How did COCCN1Cc2cccc(C(=O)NC(C)CCc3ccco3)c2C1=O (stereo unspecified) do in these assays?
Dynein transport: 0.0219; Autophagy HCS: inactive; ROMK mod: 0.134; KCC2 mod: -1.71; DTT redox prof: -0.3

What do the screens show for `Cc1ccc(CN2CCC(c3nc4ccc(Cl)cc4[nH]3)CC2)cc1`?
Dynein transport: -0.213; Autophagy HCS: inactive; DTT redox prof: 2.3; ROMK retest: inconclusive

Results for O=[N+]([O-])c1ccc(OCc2cnc(Cl)s2)c([N+](=O)[O-])c1 ?
Dynein transport: -0.58; Autophagy HCS: inactive; ROMK mod: 0.868; KCC2 mod: -0.026; DTT redox prof: -0.2

Results for N#C/C(=C/c1ccccc1[N+](=O)[O-])C(=O)NCc1ccco1 ?
Dynein transport: 0.593; Autophagy HCS: inactive; ROMK mod: -2.39*; KCC2 mod: -0.0459; DTT redox prof: -0.2; ROMK retest: 0.045*

How did CC(Sc1n[nH]c(N)n1)C(=O)Nc1ccc(Cl)cn1 (stereo unspecified) do in these assays?
Dynein transport: 0.738; Autophagy HCS: inactive; ROMK mod: 0.549; KCC2 mod: -0.269; DTT redox prof: -2.6

How did CCCSc1nc2sc3c(c2c(=O)[nH]1)CCN(Cc1ccccc1)C3 do in these assays?
Dynein transport: 2.26; Autophagy HCS: inactive; ROMK mod: -5.43*; KCC2 mod: inactive; DTT redox prof: 3.6; ROMK retest: 0.0302*

Results for CC(C)(C)c1ccc(S(=O)(=O)N2CCSC2)cc1 ?
Dynein transport: -0.235; Autophagy HCS: inactive; ROMK mod: -1.22; KCC2 mod: -0.293; DTT redox prof: -0.1

What do the screens show for `CCSc1nnc(NC(=O)NC(CC)(C(F)(F)F)C(F)(F)F)s1`?
Dynein transport: 0.405; Autophagy HCS: inactive; ROMK mod: -3.99*; DTT redox prof: 0.0; ROMK retest: 0.058*

What do the screens show for `O=C(Oc1ccc(=O)n(-c2ccccc2)n1)c1ccc(F)cc1`?
Dynein transport: -0.516; Autophagy HCS: inactive; ROMK mod: -3.83*; DTT redox prof: -1.2; ROMK retest: 0.0534*

What do the screens show for `O=[N+]([O-])c1cc(S(=O)(=O)NC2=NCCCCC2)ccc1NCC1CCCCC1`?
Dynein transport: -0.435; Autophagy HCS: inactive; ROMK mod: -7.65*; KCC2 mod: -0.201; DTT redox prof: -0.3; ROMK retest: 0.0592*

What do the screens show for `CNC(=S)NCCCc1ccccc1`?
Dynein transport: -0.605; Autophagy HCS: inactive; KCC2 mod: 1.52; DTT redox prof: 0.7

What do the screens show for `COCCNc1oc(-c2ccc(F)cc2)nc1C#N`?
Dynein transport: -0.501; Autophagy HCS: inactive; ROMK mod: 1.52; KCC2 mod: -0.117; DTT redox prof: 1.6
